Data on 37 sequences can be found in the array DNA melting data of Ke et al. (doi:10.1101/2024.01.08.574731).

A short description of series [1]: folding enthalpy; higher = less favourable; fluorescence melt of hairpins on a sequencing array, two-state fit. The following applies: sodium 0.088 M. The method, boiled down: (§1)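 Library hairpins on a sequenced MiSeq flow cell carried annealed Cy3 and quencher oligos, and their Cy3 fluorescence was imaged in 50 mM Na-HEPES pH 8.0 with 25 mM NaCl, in 2.5 °C steps up to 60 °C. Signals were normalised to Cy3 before quenching and to control constructs. Melting temperature and folding enthalpy were obtained from bootstrapped two-state fits, combined by inverse-variance weighting across four replicates, and the fitted temperatures were then raised by 9.35 °C to match UV melts.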

The nature of series [2]: melting temperature; fluorescence melt of hairpins on a sequencing array, two-state fit, raised by 9.35 °C to match UV melts. The conditions noted are these: sodium 0.088 M. The method, boiled down: as §1

GTGATCGGAAACGATCAC (((((((....))))))): the folding enthalpy in series [1] was -42.3 kcal/mol. Also, the Tm in series [2] came out at 68.6 °C.

GCCTCCGAAAGGATGGC ((((((....))).))): the folding enthalpy in series [1] is -36.6 kcal/mol. Besides, in series [2], the Tm turned out to be 57 °C.

Turning to GATCCTTCCCAGGATC ((((((....)))))), the folding enthalpy in series [1] is -36.9 kcal/mol. Moreover, the Tm in series [2] was 52 °C.

With GATATAGGAAACTATATC (((((((....))))))), in series [1], the folding enthalpy is -33.4 kcal/mol. The Tm in series [2] was 45.5 °C.

As for GAGCGAGGAAACTCACTC (((.(((....))).))), in series [1], the folding enthalpy was -31 kcal/mol. Further, in series [2], the Tm was 42.1 °C.

Turning to GCATCAGGAAACTAATGC ((((.((....)).)))), the folding enthalpy in series [1] is -22.6 kcal/mol. Also, in series [2], the Tm is 31.5 °C.

For GGATACGAAAGTAGCTCC ((((((....)))..))), the folding enthalpy in series [1] is -12.7 kcal/mol. In series [2], the Tm worked out at 37.1 °C.

As to GGTGTGGGAAACCATGCC ((..(((....)))..)), the folding enthalpy in series [1] was -30.7 kcal/mol. For the same sequence, the Tm in series [2] is 45.5 °C.

As for CGCACGGAAACGTCCGCG ((((((....)))..))), the folding enthalpy in series [1] was -19.1 kcal/mol. Besides, the Tm in series [2] was 41.2 °C.

For GTATGCGGAAACACATAC (((((.(....).))))), the folding enthalpy in series [1] is -32.8 kcal/mol. In series [2], the Tm amounted to 39.8 °C.

For GATCCCAAGCGGGATC ((((((....)))))), the folding enthalpy in series [1] is -32.5 kcal/mol. The Tm in series [2] amounted to 60.6 °C.

Turning to GGGAAGGGAAACCTTTCC ((.((((....)))).)), in series [1], the folding enthalpy was -24.4 kcal/mol. Besides, the Tm in series [2] was found to be 45.7 °C.

For the sequence GATCACCTTCGTGATC ((((((....)))))), the folding enthalpy in series [1] is -48.5 kcal/mol. Further, the Tm in series [2] was found to be 56.7 °C.

In the case of GCTCCGGGAAACCAGAGC ((((.((....)).)))), the folding enthalpy in series [1] was -31.9 kcal/mol. The Tm in series [2] turned out to be 47 °C.

For CGGTCGGAAACGAGGCCG ((((((....)))..))), the folding enthalpy in series [1] was -23.7 kcal/mol. Moreover, the Tm in series [2] came to 41.5 °C.

As to GATGCCCCGAAAGGGATC (((..(((....)))))), in series [1], the folding enthalpy was -10.3 kcal/mol. In addition, the Tm in series [2] is 32.5 °C.

GTGACCTCGAAAGAGCAC (((..(((....)))))): the folding enthalpy in series [1] is -14.8 kcal/mol. Further, the Tm in series [2] came to 30.9 °C.

Turning to CGCATACGGAAACGTGCG (((..(((....)))))), the folding enthalpy in series [1] was -30.2 kcal/mol. Further, the Tm in series [2] came to 48.9 °C.

Take GTTTACGAAAGTAAAAC ((((((....))).))): in series [1], the folding enthalpy is -16.8 kcal/mol. For the same sequence, in series [2], the Tm came to 38.4 °C.

For the sequence GTTATGGAAACATAAC ((((((....)))))), in series [1], the folding enthalpy is -30.3 kcal/mol. In addition, in series [2], the Tm was determined as 47.5 °C.

On to GCGGTGCGAAAGCTACGC (((..((....))..))), for which, in series [1], the folding enthalpy is -33.5 kcal/mol. Moreover, in series [2], the Tm was found to be 63.9 °C.

Consider CGCGGAGAGTCCGCG ((((((...)))))), for which, in series [1], the folding enthalpy was -27 kcal/mol. For the same sequence, the Tm in series [2] amounted to 69 °C.

In the case of GCCCACGGAAACGCAGGC (((..((....))..))), in series [1], the folding enthalpy was -17.8 kcal/mol. Further, the Tm in series [2] was 39.6 °C.

As to GATCGGGGCACCGATC ((((((....)))))), the folding enthalpy in series [1] is -34.9 kcal/mol. Further, the Tm in series [2] turned out to be 65.9 °C.

Regarding GTAAACACGAAAGTGTAC (((..(((....)))))), the folding enthalpy in series [1] was -11.7 kcal/mol. Further, in series [2], the Tm worked out at 31.2 °C.

For the sequence GTCAGCGGAAACACTGAC (((((.(....).))))), in series [1], the folding enthalpy is -40.7 kcal/mol. Moreover, the Tm in series [2] was 47.2 °C.

In the case of GTGCACGAAAGTGAGCAC ((((((....)))..))), in series [1], the folding enthalpy was -32.4 kcal/mol. Further, the Tm in series [2] is 51.6 °C.

GCGCCGGGAAACCGACGC (((.(((....))).))): the folding enthalpy in series [1] is -46.8 kcal/mol. Besides, the Tm in series [2] stood at 60.9 °C.

Regarding GATCACCGTCGTGATC ((((((....)))))), the folding enthalpy in series [1] is -39 kcal/mol. In addition, the Tm in series [2] amounted to 55.2 °C.

With GAACGCGAAAGCGTATTC ((((((....)))..))), the folding enthalpy in series [1] was -7.69 kcal/mol. The Tm in series [2] was determined as 35.8 °C.

With AGCTTGAAAAAGCT (((((....))))), the folding enthalpy in series [1] was -17.4 kcal/mol. Also, the Tm in series [2] amounted to 47.9 °C.

For GCGTTAGCGAAAGCTCGC (((..(((....)))))), the folding enthalpy in series [1] is -12.5 kcal/mol. In addition, the Tm in series [2] amounted to 44.2 °C.

Turning to GGCTCTTCGAAAGAAGCC (((..(((....)))))), the folding enthalpy in series [1] is -16.3 kcal/mol. Besides, in series [2], the Tm is 37.6 °C.

Turning to GGACCGGGAAACCAGTCC ((((.((....)).)))), the folding enthalpy in series [1] is -23.4 kcal/mol. In addition, the Tm in series [2] stood at 47.3 °C.

For GCATATCGAAAGATGTGC (((.(((....))).))), the folding enthalpy in series [1] was -36.5 kcal/mol. For the same sequence, the Tm in series [2] was 55.4 °C.

Consider GATCTACGGTAGATC ((((((...)))))), for which the folding enthalpy in series [1] is -37.3 kcal/mol. In series [2], the Tm came out at 41.4 °C.

With GGTCGTCGAAAGACTACC (((.(((....))).))), the folding enthalpy in series [1] was -30.6 kcal/mol. Moreover, in series [2], the Tm is 48.6 °C.
